Measured values of several laboratories.
Nectin-4: Nectin-4 (Homo sapiens, UniProt Q96NY8)
SIGMAR1: Sigma non-opioid intracellular receptor 1 (SIGMAR1, Homo sapiens, UniProt Q99720)
PFF0160c E182D: Dihydroorotate dehydrogenase (quinone), mitochondrial (PFF0160c, Plasmodium falciparum, UniProt Q08210, E182D)

SMILES | target | test | quantity | value
CCCC[C@@H]1NC(=O)[C@H](Cc2ccc(O)cc2)NC(=O)[C@@H]2CCCN2C(=O)[C@H](CC(=O)O)NC(=O)[C@H](C)NC(=O)[C@H](Cc2ccccc2)NC(=O)[C@@H]2CSCCC(=O)N3CN(CN(C3)C(=O)CCSC[C@@H](C(N)=O)NC1=O)C(=O)CCSCCC(=O)N[C@@H](CC(C)(C)C)C(=O)N1CCC[C@H]1C(=O)N[C@@H](CCC(=O)O)C(=O)N[C@H](CCCCNC(=O)CCc1cn(CCOCCOCCOCCOCCOCCC(=O)N[C@H]3CSCCC(=O)N4CN5CN(C4)C(=O)CCSC[C@H](NC(=O)[C@@H](CC(=O)O)NC(=O)[C@H](Cc4cccc6ccccc46)NC(=O)[C@@H]4CCCN4C3=O)C(=O)N[C@@H](CCSC)C(=O)N[C@@H](CCCCNC(=N)N)C(=O)N[C@@H](CC(=O)O)C(=O)N[C@@H](Cc3c[nH]c4ccccc34)C(=O)N[C@@H](CO)C(=O)N[C@@H]([C@@H](C)O)C(=O)N3CCC[C@H]3C(=O)N3C[C@H](O)C[C@H]3C(=O)N[C@@H](Cc3c[nH]c4ccccc34)C(=O)N[C@H](C(N)=O)CSCCC5=O)nn1)C(=O)N1CCC[C@H]1C(=O)N[C@@H](Cc1ccc(O)cc1)C(=O)N2 | Nectin-4 | binding, SPR | Kd | 1.4 nM
Cc1cc(Nc2ccc3c(c2)CCC3)n2ncnc2n1 | Dihydroorotate dehydrogenase (quinone), mitochondrial (PFF0160c, Plasmodium falciparum, UniProt Q08210) | enzyme activity, inhibitor, absorbance | IC50 | 695 nM
CN1CCN(C2=Nc3cc(Cl)ccc3Nc3ccccc32)CC1 | SIGMAR1 | ligand displacement, radioligand | Ki | > 10000 nM
CCCC[C@@H]1NC(=O)[C@H](Cc2ccc(O)cc2)NC(=O)[C@@H]2CCCN2C(=O)[C@H](CC(=O)O)NC(=O)[C@H](C)NC(=O)[C@H](Cc2ccccc2)NC(=O)[C@@H]2CSCCC(=O)N3CN(CN(C3)C(=O)CCSC[C@@H](C(=O)N[C@@H](CNC(=O)CCc3cn(CCOCCOCCOCCN(CCOCCOCCOCCC(=O)N[C@H]4CSCCC(=O)N5CN6CN(C5)C(=O)CCSC[C@H](NC(=O)[C@@H](CC(=O)O)NC(=O)[C@H](Cc5cccc7ccccc57)NC(=O)[C@@H]5CCCN5C4=O)C(=O)N[C@@H](CCSC)C(=O)N[C@@H](CCCCNC(=N)N)C(=O)N[C@@H](CC(=O)O)C(=O)N[C@@H](Cc4c[nH]c5ccccc45)C(=O)N[C@@H](CO)C(=O)N[C@@H]([C@@H](C)O)C(=O)N4CCC[C@H]4C(=O)N4C[C@H](O)C[C@H]4C(=O)N[C@@H](Cc4c[nH]c5ccccc45)C(=O)N[C@H](C(N)=O)CSCCC6=O)CCOCCOCCOCCn4cc(CCC(=O)NC[C@H](NC(=O)[C@@H]5CSCCC(=O)N6CN7CN(C6)C(=O)CCSC[C@H](NC(=O)[C@H](Cc6ccc(O)cc6)NC(=O)[C@@H]6CCCN6C(=O)[C@@H](C)NC(=O)[C@H](CCC(=O)O)NC(=O)[C@@H]6CCCN6C(=O)[C@H](CC(C)(C)C)NC(=O)[C@@H](NC(C)=O)CSCCC7=O)C(=O)N[C@@H](Cc6ccccc6)C(=O)N[C@@H](C)C(=O)N[C@@H](CC(=O)O)C(=O)N6CCC[C@H]6C(=O)N[C@@H](Cc6ccc(O)cc6)C(=O)N[C@@H](CCCC)C(=O)N5)C(N)=O)nn4)nn3)C(N)=O)NC1=O)C(=O)CCSC[C@H](NC(C)=O)C(=O)N[C@@H](CC(C)(C)C)C(=O)N1CCC[C@H]1C(=O)N[C@@H](CCC(=O)O)C(=O)N[C@H](C)C(=O)N1CCC[C@H]1C(=O)N[C@@H](Cc1ccc(O)cc1)C(=O)N2 | Nectin-4 | binding, SPR | Kd | 3.7 nM
CCC(c1ccccc1)c1nn2c(-c3cccs3)nnc2s1 (stereo not drawn) | PFF0160c E182D | enzyme activity, inhibitor, absorbance | IC50 | 171 nM
COc1cc2c(cc1OC)C(=O)C(CC1CCN(Cc3ccccc3)CC1)C2 (stereo not drawn) | SIGMAR1 | ligand displacement, radioligand | Ki | 19.1 nM
N[C@@H](C[C@]1(C(=O)O)C[C@H]2OC[C@@H](O)[C@@H](O)[C@H]2O1)C(=O)O | Glutamate receptor ionotropic, kainate 2 (Grik2, Rattus norvegicus, UniProt P42260, A518T/Y443F) | ligand displacement, radioligand | Ki | 972 nM
N[C@@H](CC(=O)O)C(=O)O | tar (Salmonella enterica, UniProt P02941, E302Q/E491Q) | binding | Kd | 1000 nM
CC(C)NC[C@@H](O)COc1cccc2ccccc12 | SIGMAR1 | ligand displacement, radioligand | Ki | 344 nM
CCCC[C@@H]1NC(=O)[C@H](Cc2ccc(O)cc2)NC(=O)[C@@H]2CCCN2C(=O)[C@H](CC(=O)O)NC(=O)[C@H](C)NC(=O)[C@H](Cc2ccccc2)NC(=O)[C@@H]2CSCCC(=O)N3CN(CN(C3)C(=O)CCSC[C@H](NC(C)=O)C(=O)N[C@@H](CC(C)(C)C)C(=O)N3CCC[C@H]3C(=O)N[C@@H](CCC(=O)O)C(=O)N[C@H](CCCCNC(=O)CCc3cn(CCOCCOCCOCCN(CCOCCOCCOCCC(=O)N[C@H]4CSCCC(=O)N5CN6CN(C5)C(=O)CCSC[C@H](NC(=O)[C@@H](CC(=O)O)NC(=O)[C@H](Cc5cccc7ccccc57)NC(=O)[C@@H]5CCCN5C4=O)C(=O)N[C@@H](CCSC)C(=O)N[C@@H](CCCCNC(=N)N)C(=O)N[C@@H](CC(=O)O)C(=O)N[C@@H](Cc4c[nH]c5ccccc45)C(=O)N[C@@H](CO)C(=O)N[C@@H]([C@@H](C)O)C(=O)N4CCC[C@H]4C(=O)N4C[C@H](O)C[C@H]4C(=O)N[C@@H](Cc4c[nH]c5ccccc45)C(=O)N[C@H](C(N)=O)CSCCC6=O)CCOCCOCCOCCn4cc(CCC(=O)NCCCC[C@H]5NC(=O)[C@H](CCC(=O)O)NC(=O)[C@@H]6CCCN6C(=O)[C@H](CC(C)(C)C)NC(=O)[C@@H](NC(C)=O)CSCCC(=O)N6CN7CN(C6)C(=O)CCSC[C@H](NC(=O)[C@H](Cc6ccc(O)cc6)NC(=O)[C@@H]6CCCN6C5=O)C(=O)N[C@@H](Cc5ccccc5)C(=O)N[C@@H](C)C(=O)N[C@@H](CC(=O)O)C(=O)N5CCC[C@H]5C(=O)N[C@@H](Cc5ccc(O)cc5)C(=O)N[C@@H](CCCC)C(=O)NCCSCCC7=O)nn4)nn3)C(=O)N3CCC[C@H]3C(=O)N[C@@H](Cc3ccc(O)cc3)C(=O)N2)C(=O)CCSCCNC1=O | Nectin-4 | binding, SPR | Kd | 2.8 nM
COc1cc(Nc2ccnc3cc(-c4ccncc4)ccc23)cc(OC)c1OC | PFF0160c E182D | enzyme activity, inhibitor, absorbance | IC50 | 1510 nM
CCCC[C@@H]1NC(=O)[C@H](Cc2ccc(O)cc2)NC(=O)[C@@H]2CCCN2C(=O)[C@H](CC(=O)O)NC(=O)[C@H](C)NC(=O)[C@H](Cc2ccccc2)NC(=O)[C@@H]2CSCCC(=O)N3CN(CN(C3)C(=O)CCSC[C@@H](C(=O)N[C@@H](C)C(N)=O)NC1=O)C(=O)CCSC[C@H](NC(=O)[C@H](C)NC(C)=O)C(=O)N[C@@H]([C@@H](C)CC)C(=O)N[C@@H](CCC(=O)O)C(=O)N[C@@H](CCC(=O)O)C(=O)N[C@H](CCCCNC(=O)CCc1cn(CCOCCOCCOCCN(CCOCCOCCOCCC(=O)N[C@H]3CSCCC(=O)N4CN5CN(C4)C(=O)CCSC[C@H](NC(=O)[C@@H](CC(=O)O)NC(=O)[C@H](Cc4cccc6ccccc46)NC(=O)[C@@H]4CCCN4C3=O)C(=O)N[C@@H](CCSC)C(=O)N[C@@H](CCCCNC(=N)N)C(=O)N[C@@H](CC(=O)O)C(=O)N[C@@H](Cc3c[nH]c4ccccc34)C(=O)N[C@@H](CO)C(=O)N[C@@H]([C@@H](C)O)C(=O)N3CCC[C@H]3C(=O)N3C[C@H](O)C[C@H]3C(=O)N[C@@H](Cc3c[nH]c4ccccc34)C(=O)N[C@H](C(N)=O)CSCCC5=O)CCOCCOCCOCCn3cc(CCC(=O)NCCCC[C@H]4NC(=O)[C@H](CCC(=O)O)NC(=O)[C@H](CCC(=O)O)NC(=O)[C@H]([C@@H](C)CC)NC(=O)[C@@H](NC(=O)[C@H](C)NC(C)=O)CSCCC(=O)N5CN6CN(C5)C(=O)CCSC[C@H](NC(=O)[C@H](Cc5ccc(O)cc5)NC(=O)[C@H](CCC(N)=O)NC4=O)C(=O)N[C@@H](Cc4ccccc4)C(=O)N[C@@H](C)C(=O)N[C@@H](CC(=O)O)C(=O)N4CCC[C@H]4C(=O)N[C@@H](Cc4ccc(O)cc4)C(=O)N[C@@H](CCCC)C(=O)N[C@H](C(=O)N[C@@H](C)C(N)=O)CSCCC6=O)nn3)nn1)C(=O)N[C@@H](CCC(N)=O)C(=O)N[C@@H](Cc1ccc(O)cc1)C(=O)N2 | Nectin-4 | binding, SPR | Kd | 6.8 nM
Cc1c2ccncc2c(C)c2c1[nH]c1ccccc12 | SIGMAR1 | ligand displacement, radioligand | Ki | > 10000 nM
CCCC[C@@H]1NC(=O)[C@H](Cc2ccc(O)cc2)NC(=O)[C@@H]2CCCN2C(=O)[C@H](CC(=O)O)NC(=O)[C@H](C)NC(=O)[C@H](Cc2ccccc2)NC(=O)[C@@H]2CSCCC(=O)N3CN(CN(C3)C(=O)CCSC[C@H](NC(C)=O)C(=O)N[C@@H](CC(C)(C)C)C(=O)N[C@@H](CCC(=O)O)C(=O)N[C@@H](CCC(=O)O)C(=O)N[C@H](CCCCNC(=O)CCc3cn(CCOCCOCCOCCOCCOCCC(=O)N[C@H]4CSCCC(=O)N5CN6CN(C5)C(=O)CCSC[C@H](NC(=O)[C@@H](CC(=O)O)NC(=O)[C@H](Cc5cccc7ccccc57)NC(=O)[C@@H]5CCCN5C4=O)C(=O)N[C@@H](CCSC)C(=O)N[C@@H](CCCCNC(=N)N)C(=O)N[C@@H](CC(=O)O)C(=O)N[C@@H](Cc4c[nH]c5ccccc45)C(=O)N[C@@H](CO)C(=O)N[C@@H]([C@@H](C)O)C(=O)N4CCC[C@H]4C(=O)N4C[C@H](O)C[C@H]4C(=O)N[C@@H](Cc4c[nH]c5ccccc45)C(=O)N[C@H](C(N)=O)CSCCC6=O)nn3)C(=O)N3CCC[C@H]3C(=O)N[C@@H](Cc3ccc(O)cc3)C(=O)N2)C(=O)CCSC[C@@H](C(N)=O)NC1=O | Nectin-4 | binding, SPR | Kd | 1.7 nM
COc1nc(NCC(C)C)nc(Oc2ccc(=O)n(Cc3ccccc3)n2)n1 | PFF0160c E182D | enzyme activity, inhibitor, absorbance | IC50 | 4640 nM
